Screens from PubChem.
ADAM17 inh: inhibitors of human ADAM17; inhibition, % at 6.95 µM; 370,000 compounds, 0.83% hits; recombinant ADAM17, EDANS/DABCYL FRET peptide cleavage; AID 720648; P78536;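 active = inhibition above the mean of compounds lying between control limits plus 3 SD, set per campaign, cut at about 8.5% in these data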;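 note: 0% = DMSO-only wells as the low control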
GASC-1 inh: blocks human GASC-1 demethylase activity | GST-JMJD2C(1-420) H3K9me3 demethylation, DELFIA europium | inhibition, % at 2.35 µM | AID 2099 | 330,000 compounds, 0.069% hits | Q9H3R0;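 active = more than half of a compound's replicate wells show inhibition beyond 50%, single wells judged on their own value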;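 note: signal counts dimethyl H3K9 product captured on neutravidin plate; 0% = median of DMSO wells and 100% = 0.3 times that DMSO median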
ADAM10 inh: inhibitors of human ADAM10. recombinant ADAM10, EDANS/DABCYL FRET peptide cleavage, 3 h. O14672. inhibition, % at 7 µM. 370,000 compounds, 0.62% hits;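 active = inhibition above a per-campaign cutoff equal to the mean of compounds falling between control-based bounds plus 3 SD, cut at about 20% in these data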;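 note: 0% = DMSO wells while the 100% control is not disclosed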
KLK7 zymogen act: activates the human kallikrein-7 zymogen. P49862. purified proKLK7, EDANS-DABCYL substrate fluorescence; 100% is mature enzyme control, 0% vehicle. activation, % at 7 µM. 370,000 compounds, 0.9% hits. AID 652039;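 active = activation above the mean of all tested compounds plus 3 SD, computed per campaign excluding outliers beyond control limits, cut at about 13% in these data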
Target sequence (P49862 whole entry, looked up): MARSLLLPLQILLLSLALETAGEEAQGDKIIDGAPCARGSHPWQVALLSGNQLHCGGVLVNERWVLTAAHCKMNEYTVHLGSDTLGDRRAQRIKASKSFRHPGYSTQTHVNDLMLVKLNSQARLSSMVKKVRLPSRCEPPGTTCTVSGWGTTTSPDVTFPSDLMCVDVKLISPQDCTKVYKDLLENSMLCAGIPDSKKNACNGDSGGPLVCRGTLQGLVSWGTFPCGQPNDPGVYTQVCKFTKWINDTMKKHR
NR2E3 ag-1: activates human NR2E3 receptor; CHO-S Gal4-NCOR/VP16-NR2E3 two-hybrid, luciferase; inhibition of corepressor binding, % at 3.98 µM; 360,000 compounds, 0.35% hits; AID 602229;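 active = inhibition above the mean of all tested compounds plus 3 SD, cut at about 70% in these data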;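 note: 0% = DMSO with NR2E3 transfected cells and 100% = cells lacking NR2E3 construct; higher means lower luciferase signal from less NR2E3 corepressor binding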
Target sequence (Q9Y5X4 whole entry, looked up, the tested form may be a part): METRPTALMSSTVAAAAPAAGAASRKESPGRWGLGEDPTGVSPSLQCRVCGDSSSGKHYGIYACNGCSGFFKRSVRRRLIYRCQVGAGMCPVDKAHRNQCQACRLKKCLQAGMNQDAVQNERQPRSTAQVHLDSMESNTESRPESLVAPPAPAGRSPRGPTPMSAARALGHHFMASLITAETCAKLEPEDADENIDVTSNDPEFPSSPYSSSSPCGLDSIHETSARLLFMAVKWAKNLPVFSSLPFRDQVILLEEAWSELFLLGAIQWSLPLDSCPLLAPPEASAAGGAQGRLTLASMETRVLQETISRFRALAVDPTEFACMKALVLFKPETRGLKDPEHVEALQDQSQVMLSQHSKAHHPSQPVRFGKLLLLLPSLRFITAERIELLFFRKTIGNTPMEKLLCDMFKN
NR2E3 ag-2: activates human photoreceptor nuclear receptor NR2E3; Q9Y5X4; GST-NR2E3/biotin-RetCOR TR-FRET, 1536-well; inhibition of corepressor binding, % at 4.78 µM; 320,000 compounds, 0.12% hits; AID 2300;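 active = percent inhibition above the cutoff of mean plus 3 SD of all tested compounds, set per screening campaign, cut at about 20% in these data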;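 note: 0% = DMSO wells and 100% = biotin wells as full block of FRET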
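Test system – NR2E3–RetCOR corepressor complex · Quantity – NR2E3 fusion 1.35 nM · Buffer or medium – Tris pH 7.5 · Incubation – Compound–protein incubation for 5 h at 4 °C · Technique – TR-FRET, Eu(K)-anti-GST donor, streptavidin-D2 acceptor, ex 340, em 617/671 nm · Evaluation – percent inhibition of 671/617 nm emission ratio versus biotin and DMSO controls · Plate – 1536-well format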
ADAM10 ctr: inhibits human ADAM10 in ADAM17 exosite counter-screen; AID 743256; inhibition, % at 6.95 µM; recombinant ADAM10, EDANS/DABCYL FRET peptide cleavage, 3 h; 2,900 compounds, 47% hits; shares compounds with ADAM17 inh;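 active = mean inhibition over the triplicate runs exceeds the activity threshold set in the earlier primary screen, cut at about 20% in these data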;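 note: 0% = DMSO wells and 100% = marimastat wells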
ADAM17 confirm: human ADAM17 inhibition, confirmation. inhibition, % at 6.95 µM. AID 743257. shares compounds with ADAM17 inh. 2,900 compounds, 65% hits. recombinant ADAM17, EDANS/DABCYL QFRET peptide cleavage;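 active = mean inhibition across replicates above the hit cutoff set in the primary screen, cut at about 8.5% in these data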;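 note: 0% = DMSO wells and 100% = marimastat wells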
Active calls of the source: *; x = no result given. In the library only some 2.5% were active in any assay of this set; here they are far more common.

SMILES	ADAM17 inh	GASC-1 inh	ADAM10 inh	KLK7 zymogen act	NR2E3 ag-1	NR2E3 ag-2	ADAM10 ctr	ADAM17 confirm
C=CCN=C1NC(c2cccc(Cl)c2)C(C(=O)OC)=C(C)N1Cc1cccc(C(F)(F)F)c1 (stereo not drawn)	10.0*	x	0	0	x	x	8	8
C[C@H](NC(=O)c1nc[nH]c1C(=O)NCc1ccc(CNC(=O)OC(C)(C)C)cc1)C(=O)OC(C)(C)C	4	-2	11	0	31	1	x	x
CC1Sc2ccc(S(=O)(=O)CCC(=O)Nc3ccccc3Cl)cc2NC1=O (stereo not drawn)	9.3*	2	7	0	-5	0	-10	1
CN(Cc1ccccc1)C(=O)CN1C(=O)NC2(CCCCCCC2)C1=O	8.8*	-2	5	0	9	-1	7	8
O=C(CCc1ccccc1)N[C@H]1[C@@H](O)CCC[C@]12C(=O)N(Cc1ccccc1)c1ccccc12	1	x	-1	0	x	x	x	x
O=C(Nc1cccc(S(=O)(=O)Nc2ccccc2Cl)c1)c1ccc(N2CCCC2)c([N+](=O)[O-])c1	11*	6	18	-1	-2	-1	41*	24*
CCOc1cc(C(=O)Nc2ccc(S(=O)(=O)Nc3nnc(CC)s3)cc2)cc(OCC)c1OCC	1	2	7	0	0	0	x	x
N#CCC(CNc1ncc(C(F)(F)F)cc1Cl)OC(=O)c1ccc(Cl)cc1 (stereo not drawn)	8.7*	7	16	1	-2	1	35*	16*
COc1ccc(NC(=O)/C(=C\c2ccc(F)cc2)NC(=O)c2ccco2)cc1	2	-9	4	0	10	-1	x	x
CN(c1ccccc1)S(=O)(=O)c1cccc(NC(=O)COC(=O)C2CCCCC2)c1	8.8*	9	14	0	0	1	32*	14*
O=S(=O)(Nc1ccc(-c2nnc(SCc3ccc(Cl)cc3)o2)cc1)c1ccccc1	9.2*	13	18	0	14	1	23*	14*
Cc1ccc(-c2csc(NC(=O)c3ccc4c(=O)n5c(nc4c3)CCCCC5)n2)cc1	2	-5	10	0	-4	1	x	x
Cc1[nH]c2ccccc2c1/C=N/Nc1ccc([N+](=O)[O-])cc1	10*	-1	20	-1	-9	0	10	6
CC(C)CCn1c(=O)c2sccc2n2c(CCCC(=O)N3CCN(c4ccccn4)CC3)nnc12	-1	21	-6	0	-27	-3	x	x
C/C(=N\N=C1\NC(=O)CS1)c1cccs1	11*	2	16	1	-1	-1	9	7
COc1ccc(N(C)S(=O)(=O)c2cccc(C(=O)Nc3ccc(OC)nc3)c2)cc1	2	8	7	1	x	1	x	x
Nc1n[nH]c(N)c1N=Nc1ccc(Cl)cc1	11*	3	17	0	-47	-3	2	2
Cc1ccc(/C=C/C(=O)Nc2ccc(Oc3ccccc3)cc2)o1	13*	-1	18	0	-30	0	14	11*
OC(CSc1nnnn1-c1ccccc1)Cn1c2ccccc2c2ccccc21 (stereo not drawn)	11*	x	7	0	7	x	15	10*
O=C(NCc1n[nH]c(=S)n1-c1cccc(C(F)(F)F)c1)c1ccc(S(=O)(=O)N2CCCCC2)cc1	13*	13	14	0	5	-4	9	6
COc1ccccc1Cc1c(-c2ccco2)nc2cc(C)c(Br)c(C)n12	-2	x	5	-1	-25	x	x	x
Cc1[nH]c2ccccc2c1/C=C/c1cc[n+](C)cc1	9.4*	-24	3	1	-18	x	5	4
CCN(CC)c1ccc(C=C(c2nnnn2-c2ccc(C)cc2)c2nnnn2-c2ccc(C)cc2)cc1	2	-8	8	-4	-13	3	x	x
CC(=O)Oc1ccc(N2C(=O)CCC2=O)cc1	-2	2	-2	1	12	2	x	x
CCCCN1C(=O)C(O)=C(C(C)=O)C1c1ccc(OC)cc1OC (stereo not drawn)	10*	-4	8	0	-7	-2	0	1
SMILES	ADAM17 inh	GASC-1 inh	ADAM10 inh	KLK7 zymogen act	NR2E3 ag-1	NR2E3 ag-2	ADAM10 ctr	ADAM17 confirm
CC[N+]1(CC)CC2=Cc3c(ccc4ccccc34)C(C)C2C1 (stereo not drawn)	-9	-5	-25	-1	-8	-1	x	x
OCc1ccnc2c(O)cccc12	8.9*	-3	4	-1	14	1	14	4
C#CCN(C[C@@H]1[C@@H](OC(=O)NCc2ccccc2F)[C@@H](OC(=O)NCc2ccccc2F)Cn2c(=O)n(CCCCCC)c(=O)n21)S(=O)(=O)c1ccc(C)cc1	3	x	0	1	3	x	x	x
Cc1ccc(CNC(=O)C(=O)NCC2OCCN2S(=O)(=O)c2ccc(Br)cc2)cc1 (stereo not drawn)	6	1	6	1	8	1	x	x
O=C(NCc1n[nH]c(=S)n1-c1cccc(C(F)(F)F)c1)c1ccc(S(=O)(=O)N2CCCC2)cc1	-3	4	0	0	5	4	x	x
CC1(C(=O)N2CCCCC2)CCN1C(=O)c1ccccc1CCc1ccccc1 (stereo not drawn)	-2	x	-8	-1	-11	x	x	x
COc1ccc(C(C(=O)NC2CCCC2)N(Cc2cccnc2)C(=O)c2snc(C(N)=O)c2N)cc1 (stereo not drawn)	-59	7	-134	2	1	4	x	x
Cc1cc(C)c2c(c1)/C(=N/Nc1ccc(S(N)(=O)=O)cc1[N+](=O)[O-])CCC2	-6	-1	-3	0	24	3	x	x
CN(CCCNC(=O)CSc1cc(=O)n(C)c2ccc(Cl)cc12)Cc1ccccc1	-6	38	-23	0	-15	-1	x	x
O=C1CCN(S(=O)(=O)c2ccccc2)CCN1CCOCc1cccc(F)c1	10*	0	11	0	2	-2	-3	3
O=C(Nc1cccc([N+](=O)[O-])c1)Nc1ccc2c(c1)OCCO2	8.9*	10	12	0	-78	2	12	8
CC(C)(C)OC(=O)NCCCC[C@H](NC(=O)c1nc[nH]c1C(=O)NC1CCN(C(=O)OC(C)(C)C)CC1)C(=O)OC(C)(C)C	8.9*	-2	17	1	-23	5	-10	3
Clc1ccc(N2COC3c4cccc5cccc(c45)C32)cc1 (stereo not drawn)	9.2*	-22	7	0	-24	-5	-2	4
COc1ccc(N2CCN(C(=O)C3CCN(S(=O)(=O)c4c(C)noc4/C=C/N(C)C)CC3)CC2)cc1	10*	-24	18	0	-5	4	0	1
COc1ccccc1NC(=O)c1nn(C)c(C(=O)Nc2ccccc2OC)c1[N+](=O)[O-]	-1	4	3	1	-44	-2	x	x
